Experimental data: ChEMBL document CHEMBL1121586, “Synthesis, biological activity, and structure--activity/toxicity relationships of a series of terphenyl analogues of hemicholinium-3 and acetyl-seco-hemicholinium-3. 3” (J Med Chem, 1980)

What was measured:
[1] = Tested for biphenyl analogue in charles river CD-1 strain adult male albino mice after intraperitoneal administration; assay type: ADME, organism-based; details: CD-1, mouse, in vivo, ip
[2] = Ratio of terphenyl LD50 doses to biphenyl HC-3 in charles river CD-1 strain adult male albino mice; assay type: ADME, organism-based; details: CD-1, mouse, in vivo
[3] = Tested for terphenyl analogue in charles river CD-1 strain adult male albino mice after intraperitoneal administration.; assay type: ADME, organism-based; details: CD-1, mouse, in vivo, ip
In short: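 Adult male albino Charles River CD-1 mice (20-30 g) were dosed ip with a suspension in 0.8% (w/v) sodium carboxymethylcellulose in 0.9% NaCl. The LD50 was estimated by Finney's staircase sampling method, which allows for variation in LD50 with time of day, and is reported with 95% confidence limits.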

[4] = Ratio of terphenyl LD50 doses to biphenyl analogues in charles river CD-1 strain adult male albino mice; assay type: ADME, organism-based; details: CD-1, mouse, in vivo
Mus musculus [5] = assay: Tested for percentage mortality in charles river CD-1 strain adult male albino mice after introducing antagonist neostigmine at intraperitoneal dosage of 0.2 mg/kg, 1 min prior to compound; assay type: functional; design: concentration or dose not given beside the values; details: ip
Mus musculus [6] = assay: Tested for percentage mortality in charles river CD-1 strain adult male albino mice after introducing antagonist choline at intraperitoneal dosage of 20 mg/kg, 1 min prior to compound; assay type: functional; design: concentration or dose not given beside the values; details: ip
Mus musculus [7] = assay: Tested for percentage mortality in charles river CD-1 strain adult male albino mice after introducing antagonist neostigmine at intraperitoneal dosage of 0.2 mg/kg, 1 min prior to compound; b represents Least toxic; assay type: functional, organism-based; design: dose 0.2 mg/kg
Mus musculus [8] = assay: Tested for terphenyl analogue in charles river CD-1 strain adult male albino mice after intraperitoneal administration; b represents Least toxic; assay type: ADME, organism-based; details: in vivo, ip
Mus musculus [9] = assay: Tested for percentage mortality in charles river CD-1 strain adult male albino mice after introducing antagonist choline at intraperitoneal dosage of 20 mg/kg, 1 min prior to compound; b represents Least toxic; assay type: functional, organism-based; design: dose 20 mg/kg

Compound	LD50 [1] [mg/kg]	selectivity ratio [2]	LD50 [3] [mg/kg]	selectivity ratio [4]	mortality (Mus musculus [5]) [%]	mortality (Mus musculus [6]) [%]	Mortality (Mus musculus [7])	LD95 (Mus musculus [8])	Mortality (Mus musculus [9])
CCCCC[N+](C)(C)CC(=O)c1ccc(-c2ccc(-c3ccc(C(=O)C[N+](C)(C)CCCCC)cc3)cc2)cc1.[Br-].[Br-]	5.6	32.8	5.32	1.38	100	80			
CC(=O)OCC[N+](C)(C)CC(=O)c1ccc(-c2ccc(-c3ccc(C(=O)C[N+](C)(C)CCOC(C)=O)cc3)cc2)cc1.[Br-].[Br-]	0.125	2.56	0.333	2.66	20	30			
CCOCC[N+](C)(C)CC(=O)c1ccc(-c2ccc(-c3ccc(C(=O)C[N+](C)(C)CCOCC)cc3)cc2)cc1.[Br-].[Br-]	1.84	127	16.6	9.02	90	90			
CC(=O)SCC[N+](C)(C)CC(=O)c1ccc(-c2ccc(-c3ccc(C(=O)C[N+](C)(C)CCSC(C)=O)cc3)cc2)cc1.[Br-].[Br-]	0.133	23.5	3.05	22.9	80	60			
C[N+](C)(CCS)CC(=O)c1ccc(-c2ccc(-c3ccc(C(=O)C[N+](C)(C)CCS)cc3)cc2)cc1.[Br-].[Br-]	29.4						Toxic	Toxic	Toxic
C[N+]1(C)CCOC(O)(c2ccc(-c3ccc(-c4ccc(C5(O)C[N+](C)(C)CCO5)cc4)cc3)cc2)C1.[Br-].[Br-] (stereo not drawn)	0.13	0.82	0.107	0.82	80	70			
CC(=O)CCC[N+](C)(C)CC(=O)c1ccc(-c2ccc(-c3ccc(C(=O)C[N+](C)(C)CCCC(C)=O)cc3)cc2)cc1.[Br-].[Br-]	3.1	32.8	4.27	1.38					
